Test results as given in ChEMBL document CHEMBL3352409, “Synthetic reactions with rare taccalonolides reveal the value of C-22,23 epoxidation for microtubule stabilizing potency” (J Med Chem, 2014).
Values belong to the compound of their own block, whether it stands above or below them. The source made the active and inactive calls. The rule behind the calls is not given here.

Columns and labels:
HeLa [1] = assay: Antiproliferative activity against human HeLa cells by SRB assay; type: functional, cell-based
Method in brief: (§1)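 SRB assay in HeLa cells, IC50 from concentration-response; three independent experiments, each in triplicate, reported with standard deviation.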

HeLa [2] = assay: Ratio of taccalonolide AM IC50 to compound IC50 for human HeLa cells by SRB assay; type: functional
HeLa [3] = assay: Stabilization of microtubules in interphase human HeLa cells at 10 nM after 18 hrs by immunofluorescence microscopy; type: cell-based
Method in brief: (§2)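 Interphase HeLa cells exposed to compound or EtOH vehicle for 18 h. Microtubules stained with a β-tubulin antibody and imaged by fluorescence microscopy.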

Tubulin (Sus scrofa) [4] = target: T1, Tubulin (Sus scrofa) (UniProt P02554+P02550); assay: Binding affinity to purified porcine brain tubulin at 6 uM by turbidimetry
Method in brief: (§3)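 Compound added from 100× EtOH stock (1% final EtOH). Polymerization started by shift to 37 °C and followed as turbidity at OD340.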

MDA-MB-231 [5] = assay: Antitumor activity against human MDA-MB-231 cells xenografted in nu/nu mouse assessed as tumor growth inhibition at 0.75 mg/kg, ip on days 0, 3 and 7 measured on day 21; type: functional, organism-based; parameters: dose 0.75 mg/kg
Method in brief: (§4)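 MDA-MB-231 fragments implanted bilaterally in female nu/nu mice; groups of 5, dosing started at mean tumor size 134 mm3. Compound given ip on days 0, 3 and 7, from a 1 mg/mL EtOH stock diluted at least 1:10 in 200 µL PBS. Tumor volume and weight measured 2-3 times weekly; 10 tumors averaged, with standard error; mice sacrificed day 21.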

Mus musculus [6] = assay: Toxicity in human MDA-MB-231 cells xenografted nu/nu mouse assessed as weight loss at 0.75 mg/kg, ip on days 0, 3 and 7 measured on day 17; type: organism-based; parameters: dose 0.75 mg/kg, route intraperitoneal; conditions: in vivo; method in brief: as §4
HeLa [7] = assay: Antiproliferative activity against human HeLa cells up to 50 uM by SRB assay; type: functional, cell-based; method in brief: as §1
HeLa [8] = assay: Ratio of taccalonolide B IC50 to compound IC50 for human HeLa cells by SRB assay; type: functional
HeLa [9] = assay: Stabilization of microtubules in interphase human HeLa cells at 4 nM after 18 hrs by immunofluorescence microscopy; type: cell-based; method in brief: as §2
Tubulin (Sus scrofa) [10] = target: T1, Tubulin (Sus scrofa); assay: Binding affinity to purified porcine brain tubulin at 0.7 uM by turbidimetry; method in brief: as §3
MDA-MB-231 [11] = assay: Antitumor activity against human MDA-MB-231 cells xenografted in nu/nu mouse assessed as tumor growth inhibition at 0.25 mg/kg, ip on days 0 and 3 measured on day 7; type: functional, organism-based; parameters: dose 0.25 mg/kg
Method in brief: (§5)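 MDA-MB-231 tumor fragments implanted bilaterally in female nu/nu mice; randomized groups of 5, dosing started at mean tumor size 134 mm3. Compound given ip at 0.25 mg/kg on days 0 and 3, from a 1.25 mg/mL EtOH stock diluted at least 1:10 in 200 µL PBS. Tumor volume and body weight recorded 2-3 times weekly; 10 tumors averaged, with standard error.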

MDA-MB-231 [12] = assay: Antitumor activity against human MDA-MB-231 cells xenografted in nu/nu mouse assessed as tumor growth inhibition at 0.25 mg/kg, ip on days 0 and 3 measured after 1 week post final dose; type: functional, organism-based; parameters: dose 0.25 mg/kg; method in brief: as §5
MDA-MB-231 [13] = assay: Antitumor activity against human MDA-MB-231 cells xenografted in nu/nu mouse assessed as tumor growth inhibition at 0.25 mg/kg, ip on days 0 and 3 measured after 17 days; type: functional, organism-based; parameters: dose 0.25 mg/kg; method in brief: as §5
Mus musculus [14] = assay: Toxicity in human MDA-MB-231 cells xenografted nu/nu mouse assessed as weight loss at 0.25 mg/kg, ip on days 0 and 3 measured on day 7; type: organism-based; parameters: dose 0.25 mg/kg, route intraperitoneal; conditions: in vivo; method in brief: as §5
Mus musculus [15] = assay: Toxicity in human MDA-MB-231 cells xenografted nu/nu mouse assessed as weight loss at 0.25 mg/kg, ip on days 0 and 3 measured on day 17; type: organism-based; parameters: dose 0.25 mg/kg, route intraperitoneal; conditions: in vivo; method in brief: as §5
Mus musculus [16] = assay: Toxicity in human MDA-MB-231 cells xenografted nu/nu mouse assessed as mortality at 0.375 mg/kg, ip on days 0 and 3 measured on day 8 to day 11; type: organism-based; parameters: dose 0.375 mg/kg, route intraperitoneal; conditions: in vivo
Method in brief: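 Female nu/nu mice with bilateral MDA-MB-231 tumor fragment implants, groups of 5. Two doses were given on days 0 and 3, starting when mean tumor size was 134 mm3. Stock in 100% EtOH (1.25 mg/mL) was diluted at least 1:10 in 200 µL PBS just before ip injection. Mice were checked daily during dosing, weighed 2-3 times weekly, and scored for lethality after the last dose.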

HeLa [17] = assay: Ratio of taccalonolide A IC50 to compound IC50 for human HeLa cells by SRB assay; type: functional

T1 sequence (P02550 whole entry, looked up): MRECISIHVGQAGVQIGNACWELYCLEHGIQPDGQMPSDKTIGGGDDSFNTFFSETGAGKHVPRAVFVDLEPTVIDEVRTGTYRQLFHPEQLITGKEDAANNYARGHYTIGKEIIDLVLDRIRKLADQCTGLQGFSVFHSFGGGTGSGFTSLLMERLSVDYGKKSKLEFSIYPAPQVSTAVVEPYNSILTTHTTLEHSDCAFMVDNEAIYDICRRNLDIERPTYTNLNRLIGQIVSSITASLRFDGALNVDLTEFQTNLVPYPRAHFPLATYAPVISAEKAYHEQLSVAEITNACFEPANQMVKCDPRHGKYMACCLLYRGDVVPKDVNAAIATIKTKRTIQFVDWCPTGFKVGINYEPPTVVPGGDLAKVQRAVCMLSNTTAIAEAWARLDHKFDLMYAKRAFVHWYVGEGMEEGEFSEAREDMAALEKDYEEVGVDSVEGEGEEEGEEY
T1 sequence (P02554 whole entry, looked up): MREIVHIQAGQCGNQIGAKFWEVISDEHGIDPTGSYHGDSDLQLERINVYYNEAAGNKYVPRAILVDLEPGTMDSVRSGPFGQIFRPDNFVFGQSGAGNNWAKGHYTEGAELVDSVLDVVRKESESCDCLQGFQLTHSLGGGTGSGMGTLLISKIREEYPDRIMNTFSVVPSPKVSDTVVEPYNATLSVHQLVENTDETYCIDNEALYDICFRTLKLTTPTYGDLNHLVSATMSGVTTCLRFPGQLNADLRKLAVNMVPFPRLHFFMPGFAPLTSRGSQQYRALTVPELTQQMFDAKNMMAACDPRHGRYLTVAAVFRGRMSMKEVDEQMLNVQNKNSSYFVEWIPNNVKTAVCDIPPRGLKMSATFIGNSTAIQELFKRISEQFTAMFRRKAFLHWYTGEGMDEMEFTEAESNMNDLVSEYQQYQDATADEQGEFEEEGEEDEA

IC50 (HeLa [1]): 17.2 nM
Structure (SMILES): CC(=O)O[C@@H]1[C@H]2[C@H]3[C@H]([C@H](OC(C)=O)[C@H](OC(C)=O)[C@]2(C)[C@H]2[C@H](C)[C@@H]4O[C@@]45OC(=O)[C@@](C)(O)[C@]5(C)[C@H]12)[C@@]1(C)[C@@H](OC(C)=O)[C@H]2O[C@H]2C[C@]1(O)C(=O)[C@@H]3O

IC50 (HeLa [1]): 8.4 nM
Structure (SMILES): CC(=O)O[C@H]1[C@H]2[C@H]([C@@H]3[C@@H](O)[C@@H]4[C@H]([C@H](C)[C@@H]5O[C@@]56OC(=O)[C@@](C)(O)[C@]46C)[C@@]3(C)[C@H]1OC(C)=O)[C@@H](O)C(=O)[C@@]1(O)C[C@@H]3O[C@@H]3[C@H](OC(C)=O)[C@]21C

IC50 (HeLa [1]): 685 nM
Structure (SMILES): CC(=O)O[C@H]1C[C@H]2[C@H]([C@@H]3[C@@H](O)[C@@H]4[C@H]([C@H](C)[C@@H]5O[C@@]56OC(=O)[C@@](C)(O)[C@]46C)[C@]31C)[C@@H](O)C(=O)[C@H]1C[C@@H]3O[C@@H]3[C@H](O)[C@@]12C

IC50 (HeLa [1]): 47 nM
Structure (SMILES): CC(=O)O[C@H]1C[C@H]2[C@H]([C@@H]3[C@@H](O)[C@@H]4[C@H]([C@H](C)C=C5OC(=O)[C@@](C)(O)[C@@]54C)[C@]31C)[C@@H](O)C(=O)[C@H]1C[C@@H]3O[C@@H]3[C@H](OC(=O)CC(C)C)[C@@]12C
Ratio IC50 (HeLa [2]): 42

IC50 (HeLa [1]): 0.88 nM
Activity (Tubulin (Sus scrofa) [4]): Active
Structure (SMILES): CC(=O)O[C@H]1C[C@H]2[C@H]([C@@H]3[C@@H](O)[C@@H]4[C@H]([C@H](C)[C@@H]5O[C@@]56OC(=O)[C@@](C)(O)[C@]46C)[C@]31C)[C@@H](O)C(=O)[C@H]1C[C@@H]3O[C@@H]3[C@H](OC(=O)CC(C)C)[C@@]12C
Activity (HeLa [3]): Active
Activity (MDA-MB-231 [5]): inactive
Activity (Mus musculus [6]): Non-toxic

Structure (SMILES): CC(=O)O[C@@H]1[C@H](O)[C@H]2[C@@H]3[C@@H](O)[C@@H]4[C@H]([C@H](C)C=C5OC(=O)[C@@](C)(O)[C@@]54C)[C@@]3(C)[C@@H](OC(C)=O)[C@@H](OC(C)=O)[C@@H]2[C@]2(C)[C@@H]1C[C@@H]1O[C@@H]1[C@@H]2OC(C)=O
Activity (HeLa [7]): inactive

IC50 (HeLa [1]): 3480 nM
Structure (SMILES): CC(=O)O[C@@H]1[C@H]2[C@@H]3C(=O)C(O)=C4C[C@@H]5O[C@@H]5[C@H](OC(C)=O)[C@]4(C)[C@H]3[C@H](OC(C)=O)[C@H](OC(C)=O)[C@]2(C)[C@@H]2[C@@H]1[C@]1(C)C(=C[C@H]2C)OC(=O)[C@@]1(C)O

Structure (SMILES): CC(=O)O[C@H]1[C@H]2[C@H]([C@@H]3[C@@H](O)[C@@H]4[C@H]([C@H](C)[C@@H]5O[C@@]56OC(=O)[C@@](C)(O)[C@]46C)[C@@]3(C)[C@H]1OC(C)=O)[C@@H](O)C(=O)[C@H]1C[C@@H]3O[C@@H]3[C@H](OC(C)=O)[C@]21C
Ratio IC50 (HeLa [8]): 734

IC50 (HeLa [1]): 188 nM
Structure (SMILES): CC(=O)O[C@@H]1[C@H]2[C@@H]3[C@@H](O)C(=O)[C@H]4C[C@@H]5O[C@@H]5[C@H](OC(C)=O)[C@]4(C)[C@H]3C[C@H](OC(C)=O)[C@]2(C)[C@H]2[C@H](C)[C@@H]3O[C@@]34OC(=O)[C@@](C)(O)[C@]4(C)[C@H]12

IC50 (HeLa [1]): 15.6 nM
Structure (SMILES): CC(=O)O[C@@H]1[C@H]2[C@H]3[C@H]([C@H](OC(C)=O)[C@H](OC(C)=O)[C@]2(C)[C@H]2[C@H](C)[C@@H]4O[C@@]45OC(=O)[C@@](C)(O)[C@]5(C)[C@H]12)[C@@]1(C)[C@@H](OC(C)=O)[C@H]2O[C@H]2C[C@]1(O)C(=O)[C@@H]3OC(C)=O

Structure (SMILES): CC(=O)O[C@@H]1[C@H]2[C@@H]3[C@@H](OC(C)=O)C(=O)[C@@]4(O)C[C@@H]5O[C@@H]5[C@H](OC(=O)CC(C)C)[C@]4(C)[C@H]3C[C@H](OC(C)=O)[C@]2(C)[C@H]2[C@H](C)[C@@H]3O[C@@]34OC(=O)[C@@](C)(O)[C@]4(C)[C@H]12
IC50 (HeLa [1]): 0.45 nM
Activity (HeLa [9]): Active
Activity (Tubulin (Sus scrofa) [10]): Active
TGI (MDA-MB-231 [11]): Active
TGI (MDA-MB-231 [12]): Active
TGI (MDA-MB-231 [13]): Active
Activity (Mus musculus [14]): 10%
Activity (Mus musculus [15]): Non-toxic
Activity (Mus musculus [16]): Toxic

Structure (SMILES): CC(=O)O[C@H]1[C@H]2[C@@H]([C@@H](O)[C@@H](O)[C@H]3C[C@@H]4O[C@@H]4[C@H](OC(C)=O)[C@]23C)[C@@H]2[C@@H](O)[C@@H]3[C@H]([C@H](C)C=C4OC(=O)[C@@](C)(O)[C@@]43C)[C@@]2(C)[C@H]1OC(C)=O
Activity (HeLa [7]): inactive

IC50 (HeLa [1]): 820 nM
Structure (SMILES): CC(=O)O[C@@H]1[C@H]2[C@@H]3C(=O)C(O)=C4C[C@@H]5O[C@@H]5[C@H](OC(C)=O)[C@]4(C)[C@H]3[C@H](OC(C)=O)[C@H](OC(C)=O)[C@]2(C)[C@H]2[C@H](C)[C@@H]3O[C@@]34OC(=O)[C@@](C)(O)[C@]4(C)[C@H]12

IC50 (HeLa [1]): 29.6 nM
Structure (SMILES): CC(=O)O[C@@H]1[C@H]2[C@@H]3[C@@H](OC(C)=O)C(=O)[C@@]4(O)C[C@@H]5O[C@@H]5[C@H](OC(C)=O)[C@]4(C)[C@H]3C[C@H](OC(C)=O)[C@]2(C)[C@H]2[C@H](C)[C@@H]3O[C@@]34OC(=O)[C@@](C)(O)[C@]4(C)[C@H]12

Structure (SMILES): CC(=O)O[C@@H]1[C@H]2[C@H]3[C@H]([C@H](OC(C)=O)[C@H](OC(C)=O)[C@]2(C)[C@H]2[C@H](C)[C@@H]4O[C@@]45OC(=O)[C@@](C)(O)[C@]5(C)[C@H]12)[C@]1(C)[C@H](C[C@@H]2O[C@@H]2[C@@H]1OC(C)=O)C(=O)[C@@H]3O
Ratio IC50 (HeLa [17]): 231

IC50 (HeLa [1]): 14.5 nM
Structure (SMILES): CC(=O)O[C@H]1C[C@H]2[C@H]([C@@H]3[C@@H](O)[C@@H]4[C@H]([C@H](C)[C@@H]5O[C@@]56OC(=O)[C@@](C)(O)[C@]46C)[C@]31C)[C@@H](O)C(=O)[C@H]1C[C@@H]3O[C@@H]3[C@H](OC(C)=O)[C@@]12C
